Seven compounds from ChEMBL document CHEMBL3813653, “Disulfides with Anti-inflammatory Activity from the Brown Alga Dictyopteris membranacea” (J Nat Prod, 2016) can be followed below.

One may read the IC50 as the midpoint of a concentration-inhibition curve.

Activity calls are given as the source filed them. No cut-off for these calls is given here.

Data set [1] has as its system Staphylococcus aureus. As to the kind of experiment: Antibacterial activity against Staphylococcus aureus EMRSA-15 after 18 hrs by serial dilution method. It counts as functional, organism-based. Summed up:
(§1)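 Strains grown on nutrient agar for 24 h at 37 °C. Compounds dissolved in DMSO and diluted in Mueller–Hinton broth to a 512 μg/mL starting concentration, then serially diluted in MHB with 10 mg/L Mg2+ and 20 mg/L Ca2+. Final inoculum 5 × 10^5 cfu/mL; 18 h, 37 °C. MIC is the lowest concentration with no growth, confirmed by MTT colour change. DMSO at most 3.125% v/v; triplicate.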

Data set [2] deals with Staphylococcus aureus. In words: Antibacterial activity against Staphylococcus aureus SA1199B after 18 hrs by serial dilution method. Type of data set: functional, organism-based. The method in brief:
as §1

For the next data set, the system named is Escherichia coli. In words: Antibacterial activity against Escherichia coli NCTC 10418 after 18 hrs by serial dilution method. Type of data set: functional, organism-based. The method in brief:
as §1

The subject of data set [3] is RAW264.7. In words: Antiinflammatory activity in mouse RAW264.7 cells assessed as inhibition of LPS-induced nitric oxide production at 10 ug/ml preincubated for 1 hr followed by LPS stimulation for 48 hrs by Griess assay. It counts as functional, cell-based. The method in brief:
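RAW 264.7 mouse macrophages in DMEM with 10% heat-inactivated FBS at 37 °C, 5% CO2. Compounds fixed at 10 μg/mL in Carbowax 400 (0.1% v/v final), added 1 h before 100 ng/mL LPS for 48 h. Nitrite in the supernatant measured by Griess reaction (540 nm) against a sodium nitrite standard curve. Controls: 0.1% Carbowax only.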
In general terms: The Griess reaction detects nitrite, a stable product of nitric oxide.

Data set [4] has as its system RAW264.7. As to the kind of experiment: Antiinflammatory activity in mouse RAW264.7 cells assessed as inhibition of LPS-induced nitric oxide production preincubated for 1 hr followed by LPS stimulation for 48 hrs by Griess assay. It counts as functional, cell-based. Summed up: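 Macrophage line RAW 264.7 pretreated 1 h with a range of concentrations (vehicle Carbowax 400, 0.1% v/v final), then given 100 ng/mL LPS for 48 h. Supernatant nitrite read by Griess reaction at 540 nm using a nitrite standard curve. NO normalized to Carbowax-only cells (100%); IC50 is the concentration giving 50% inhibition; four replicates, mean ± SD.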

Data set [5] relates to RAW264.7. In words: Cytostatic activity against mouse RAW264.7 cells assessed as cell growth inhibition after 48 hrs by MTT assay. The conditions noted are these: raw264.7, 48 h. Type of data set: cell-based. Summed up:
(§2)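 RAW 264.7 cells seeded, cultured overnight, and the seeded cell number measured before treatment as control. Cells exposed to various concentrations for 48 h, then MTT at 0.5 mg/mL […]. Cells lysed in 2-propanol with 0.4% HCl; absorbance read at 610 nm. OD normalized to control; one-way ANOVA.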
In general terms: Tetrazolium dyes change colour on reduction, which living cells bring about.

Data set [6] concerns RAW264.7. In words: Cytotoxicity against mouse RAW264.7 cells assessed as cell growth inhibition after 48 hrs by MTT assay. It counts as cell-based. Particulars: raw264.7, 48 h. The method in brief: as §2
The subject of data set [7] is RAW264.7. As to the kind of experiment: Antiinflammatory activity in mouse RAW264.7 cells assessed as inhibition of LPS-induced nitric oxide production treated 1 hr before LPS challenge measured after 48 hrs by Griess reaction.

For `CCCCCCCCC(=O)CCSSCCC(=O)CCCCCCCC`, the result in the data set on Staphylococcus aureus [1], in the data set on Staphylococcus aureus [2] and in the data set on Escherichia coli was inactive.

As to `CCCCCC/C=C/C(=O)CCSSCCC(=O)CCCCCCCC`, the result with Staphylococcus aureus [1], with Staphylococcus aureus [2] and in the data set with Escherichia coli was inactive.

For the compound `CCCCCCC1CC(=O)CCSS1` (configuration not stated), the result in the data set with Staphylococcus aureus [1], in the data set with Staphylococcus aureus [2] and in the data set with Escherichia coli was inactive. The inhibition result in the data set with RAW264.7 [3] was “Active”. Besides, in the data set with RAW264.7 [4], the IC50 turned out to be 14.2 µM. Moreover, in the data set with RAW264.7 [5], the “growth inhibition (GI)” value is listed as “Toxic”. In addition, the GI with RAW264.7 [6] was over 85 µM.

Take `CCCCCC/C=C/C(=O)CCSSCCC(=O)/C=C/CCCCCC`: the result with Staphylococcus aureus [1], in the data set with Staphylococcus aureus [2] and in the data set on Escherichia coli was inactive.

Consider `CCCCCC/C=C/C(=O)CCSSCCC(=O)CC(CCCCCC)SC` (configuration not stated), for which the result in the data set with Staphylococcus aureus [1], in the data set on Staphylococcus aureus [2] and in the data set with Escherichia coli was inactive.

As for `CCCCCCCCC(=O)CCSSCCC(=O)CC(CCCCCC)SC` (configuration not stated), the result with Staphylococcus aureus [1], with Staphylococcus aureus [2] and in the data set with Escherichia coli was inactive. Besides, the inhibition entry with RAW264.7 [3] is “Active”. The IC50 in the data set with RAW264.7 [4] amounted to 3.8 µM. Further, the “growth inhibition (GI)” value with RAW264.7 [5] is reported as “Toxic”. Moreover, the GI in the data set with RAW264.7 [6] was over 45 µM.

On to `C=C([C@H]1CC[C@@](C)(O)[C@@H](Br)C1)[C@H]1[C@H](O)[C@@H]2[C@@H](CC[C@@]2(C)O)C1(C)C`, for which, in the data set on RAW264.7 [7], the IC50 was 2.2 µM.
